From ChEMBL document CHEMBL1126787 (J Med Chem, 1993)

Columns and labels:
Homo sapiens [1] = organism: Homo sapiens; test: Association constant for the binding of carboxylate form to human serum albumin; format: functional
In short: (§1)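 Fluorescence lifetime titration of lactone or carboxylate form (20 μM total drug) with varying HSA. Phase-shift lifetimes measured with 30 MHz modulated excitation, emission taken through a 500-nm long-pass filter. Free fraction computed as (τ − τB)/(τF − τB). K and n obtained by nonlinear least-squares fit to K = [Db]/[Df][aa]^n, where aa is amino acid residues.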

[2] = Half-life period in human plasma; format: ADME
In short: (§2)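 Drug (1 μM) incubated at 37 °C in human plasma, continuously aerated with blood gas to hold pH 7.6 ± 0.1. Lactone hydrolysis followed by HPLC. t1/2 and equilibrium % lactone fitted to decay profiles by nonlinear least squares. Average of at least three independent kinetic runs.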

[3] = Half-life period in PBS buffer at 37 C in the absence of human serum albumin; format: ADME
In short: (§3)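 Lactone-to-carboxylate hydrolysis of drug (1 μM total) in PBS (137 mM NaCl, 3 mM KCl, 8 mM Na2HPO4, 1 mM KH2PO4, pH 7.4) at 37 °C, with or without 20 mg/mL (290 μM) HSA. Monitored by HPLC over time. t1/2 and equilibrium % lactone fitted to decay profiles by nonlinear least squares. Average of at least three independent kinetic runs.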

Homo sapiens [4] = organism: Homo sapiens; test: Association constant for the binding of lactone form to human serum albumin; format: functional; in short: as §1
Homo sapiens [5] = organism: Homo sapiens; test: % of lactone form at equilibrium in human plasma; format: functional; in short: as §2
Homo sapiens [6] = organism: Homo sapiens; test: n value for the binding of lactone form to human serum albumin (n value = number of amino acid per binding site); format: functional; in short: as §1
Homo sapiens [7] = organism: Homo sapiens; test: % of lactone form at equilibrium in HSA buffer at 37 degree C in the presence of human serum albumin; format: functional; in short: as §3
[8] = Half-life period in PBS buffer at 37 degree C in the absence of human serum albumin; format: ADME; in short: as §3
Homo sapiens [9] = organism: Homo sapiens; test: % of lactone form at equilibrium in PBS buffer at 37 degree C in the absence of human serum albumin; format: functional; in short: as §3
[10] = Half-life period in HSA buffer at 37 degree C in the presence of human serum albumin; format: ADME; settings: buffer with human serum albumin; in short: as §3
Homo sapiens [11] = organism: Homo sapiens; test: n value for the binding of carboxylate form to human serum albumin (n value = number of amino acid per binding site); format: functional; in short: as §1
Homo sapiens [12] = organism: Homo sapiens; test: % of lactone form at equilibrium in HSA buffer at 37 C in the presence of human serum albumin; format: functional
Homo sapiens [13] = organism: Homo sapiens; test: % of lactone form at equilibrium in PBS buffer at 37 C in the absence of human serum albumin; format: functional
[14] = Half-life period in HSA buffer at 37 C in the presence of human serum albumin; format: ADME; settings: buffer with human serum albumin

| Structure (SMILES) | K (Homo sapiens [1]) | half-life [2] | half-life [3] | K (Homo sapiens [4]) | Activity (Homo sapiens [5]) | Activity (Homo sapiens [6]) | Activity (Homo sapiens [7]) | half-life [8] | Activity (Homo sapiens [9]) | half-life [10] | Activity (Homo sapiens [11]) | Activity (Homo sapiens [12]) | Activity (Homo sapiens [13]) | half-life [14] |
| --- | --- | --- | --- | --- | --- | --- | --- | --- | --- | --- | --- | --- | --- | --- |
| CCc1c2c(nc3ccc(O)cc13)-c1cc3c(c(=O)n1C2)COC(=O)[C@]3(O)CC [7-ETHYL-10-HYDROXYCAMPTOTHECIN] | 148 1/Maa | 34.3 min | 19.9 min | 636 1/Maa | 24% | – | – | – | – | – | – | – | – | – |
| CC[C@@]1(O)C(=O)OCc2c1cc1n(c2=O)Cc2cc3ccccc3nc2-1 [CAMPTOTHECIN] | 4700 1/Maa | 10.6 min | – | 30 1/Maa | <0.2% | 1.8 | <0.5% | 16.9 min | 13% | 12.6 min | 2.3 | – | – | – |
| CC[C@@]1(O)C(=O)OCc2c1cc1n(c2=O)Cc2cc3cc(O)ccc3nc2-1 [HYDROXYCAMPTOTHECIN] | 264 1/Maa | 18.6 min | 22.1 min | 135 1/Maa | 6% | 1.7 | – | – | – | – | 1.7 | 4% | 16% | 21.1 min |
